Test results: ChEMBL document CHEMBL1133557, “Synthesis, SARs, and pharmacological characterization of 2-amino-3 or 6-fluorobicyclo[3.1.0]hexane-2,6-dicarboxylic acid derivatives as potent, selective, and orally active group II metabotropic glutamate receptor agonists” (J Med Chem, 2000)

Legend:
[1] = biological target: T1, Metabotropic glutamate receptor 2 (Rattus norvegicus, UniProt P31421); assay: Agonist activity against Metabotropic glutamate receptor 2 expressed in CHO cells was evaluated by measuring forskolin-induced cyclic AMP formation; type: functional, cell-based
T1 sequence (P31421 whole entry): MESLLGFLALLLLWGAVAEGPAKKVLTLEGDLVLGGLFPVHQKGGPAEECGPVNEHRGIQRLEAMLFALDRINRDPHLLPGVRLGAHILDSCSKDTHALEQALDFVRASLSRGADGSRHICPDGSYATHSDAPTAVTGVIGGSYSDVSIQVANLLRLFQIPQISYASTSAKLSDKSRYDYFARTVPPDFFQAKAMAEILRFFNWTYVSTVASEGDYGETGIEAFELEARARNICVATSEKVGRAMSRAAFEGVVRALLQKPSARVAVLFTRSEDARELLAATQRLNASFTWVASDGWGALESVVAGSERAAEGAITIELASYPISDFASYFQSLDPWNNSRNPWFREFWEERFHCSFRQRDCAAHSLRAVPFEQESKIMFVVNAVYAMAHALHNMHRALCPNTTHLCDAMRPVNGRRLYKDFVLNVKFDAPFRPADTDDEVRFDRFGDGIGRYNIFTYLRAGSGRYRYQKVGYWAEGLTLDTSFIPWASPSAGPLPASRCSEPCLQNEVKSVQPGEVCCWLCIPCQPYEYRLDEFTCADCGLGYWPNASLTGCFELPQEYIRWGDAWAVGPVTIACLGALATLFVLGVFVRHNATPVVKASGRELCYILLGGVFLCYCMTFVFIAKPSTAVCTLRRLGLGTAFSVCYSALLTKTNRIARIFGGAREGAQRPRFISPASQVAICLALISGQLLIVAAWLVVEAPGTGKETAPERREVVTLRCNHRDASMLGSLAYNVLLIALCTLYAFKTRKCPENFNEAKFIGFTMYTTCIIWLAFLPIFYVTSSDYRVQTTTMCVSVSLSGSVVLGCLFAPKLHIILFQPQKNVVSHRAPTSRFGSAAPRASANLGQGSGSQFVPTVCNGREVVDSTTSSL

[2] = biological target: T1, Metabotropic glutamate receptor 2; assay: Antagonist activity against Metabotropic glutamate receptor 2 expressed in CHO cells was evaluated by measuring forskolin-induced cyclic AMP formation; type: functional, cell-based
Method in brief: (§1)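 mGluR2- or mGluR3-expressing CHO cells grown 2 days, then held 4-5 h in medium without glutamine. Cells were preincubated 20 min at 37 °C in PBS with 1 mM IBMX, then exposed for 15 min at 37 °C to 10 µM forskolin plus test agent with 30 µM glutamic acid present. Reaction stopped with ice-cold ethanol; cAMP measured by enzyme immunoassay.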

[3] = tested on: Rattus norvegicus; assay: Tested for mGluR agonist activity by measuring the PCP induced hyperactivity in rats at […]; type: functional
[4] = tested on: Rattus norvegicus; assay: (§2) Tested for mGluR agonist activity by measuring the PCP induced hyperactivity in rats at 30 mg/kg; type: functional
[5] = biological target: T2, Metabotropic glutamate receptor 3 (Rattus norvegicus, UniProt P31422); assay: Tested for binding affinity against Metabotropic glutamate receptor 3 in CHO cells using [3H]-7 as radioligand; type: cell-based
T2 sequence (P31422 whole entry): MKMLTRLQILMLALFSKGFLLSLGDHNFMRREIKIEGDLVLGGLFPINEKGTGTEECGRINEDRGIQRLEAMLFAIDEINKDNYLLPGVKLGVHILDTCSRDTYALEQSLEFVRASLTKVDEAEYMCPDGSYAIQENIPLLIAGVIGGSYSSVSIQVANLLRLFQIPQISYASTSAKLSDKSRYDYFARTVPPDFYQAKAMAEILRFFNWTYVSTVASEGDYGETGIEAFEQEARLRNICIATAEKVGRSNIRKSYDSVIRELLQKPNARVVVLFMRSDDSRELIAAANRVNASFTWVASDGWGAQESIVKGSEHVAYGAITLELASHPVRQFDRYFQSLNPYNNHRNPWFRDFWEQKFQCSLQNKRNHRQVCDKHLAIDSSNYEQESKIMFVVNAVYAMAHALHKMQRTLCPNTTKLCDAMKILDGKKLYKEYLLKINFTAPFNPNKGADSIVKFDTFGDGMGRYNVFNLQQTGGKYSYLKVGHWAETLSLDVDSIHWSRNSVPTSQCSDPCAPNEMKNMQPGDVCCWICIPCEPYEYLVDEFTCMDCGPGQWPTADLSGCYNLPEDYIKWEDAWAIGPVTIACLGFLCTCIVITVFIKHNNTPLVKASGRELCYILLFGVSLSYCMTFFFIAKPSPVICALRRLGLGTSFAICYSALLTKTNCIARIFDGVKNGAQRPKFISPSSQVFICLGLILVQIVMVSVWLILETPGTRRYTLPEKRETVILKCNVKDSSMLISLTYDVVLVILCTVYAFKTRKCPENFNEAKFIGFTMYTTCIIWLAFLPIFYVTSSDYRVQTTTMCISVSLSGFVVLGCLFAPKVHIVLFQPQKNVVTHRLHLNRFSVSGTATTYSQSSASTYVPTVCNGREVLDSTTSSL

[6] = tested on: Rattus norvegicus; assay: Tested for % inhibition of PCP induced hyperactivity in rats at 100 mg/kg
[7] = biological target: T2, Metabotropic glutamate receptor 3; assay: Agonist potency against cloned Metabotropic glutamate receptor 3; type: functional
[8] = tested on: Rattus norvegicus; assay: (§3) Effective dose to evaluate PCP induced hyper activity in rats after oral administration; type: functional
[9] = tested on: Rattus norvegicus; assay: Tested for % inhibition of PCP induced head-weavings in rats at 10000 ug/kg
[10] = tested on: Rattus norvegicus; assay: (§4) Tested for % inhibition of PCP induced hyperactivity in rats at 10 mg/kg; type: functional
[11] = tested on: Rattus norvegicus; assay: Effective dose to evaluate PCP induced head-weaving behavior in rats after oral administration; type: functional
[12] = tested on: Rattus norvegicus; assay: Tested for mGluR agonist activity by measuring the head-weaving behavior in rats at 1000 ug/kg
[13] = tested on: Rattus norvegicus; assay: Tested for mGluR agonist activity by measuring the PCP induced hyperactivity in rats at 100 mg/kg; type: functional
[14] = tested on: Rattus norvegicus; assay: (§5) Tested for % inhibition of PCP induced hyperactivity in rats at 30 mg/kg; type: functional
[15] = tested on: Rattus norvegicus; assay: (§6) Tested for mGluR agonist activity by measuring the PCP induced hyperactivity in rats at 10 mg/kg; type: functional
[16] = biological target: T1, Metabotropic glutamate receptor 2; assay: Antagonist activity against Metabotropic glutamate receptor 2 expressed in CHO cells was evaluated in presence of 30 uM glutamic acid; type: functional, cell-based; settings: read-out: EC50 (the source's name)
[17] = biological target: T2, Metabotropic glutamate receptor 3; assay: Antagonist activity against Metabotropic glutamate receptor 3 expressed in CHO cells was evaluated in presence of 30 uM glutamic acid; type: functional, cell-based; method in brief: as §1
[18] = biological target: T1, Metabotropic glutamate receptor 2; assay: Tested for binding affinity against Metabotropic glutamate receptor 2 in CHO cells using [3H]-7 as radioligand; type: cell-based
[19] = tested on: Rattus norvegicus; assay: Tested for mGluR agonist activity by measuring the PCP induced head weaving behavior in rats at 0.1 ug/kg; type: functional
Method in brief: (§7)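 Rats acclimatized individually at least 60 min. Compound given orally 60 min before PCP 7.5 mg/kg i.p. Head-weavings (slow side-to-side head movements) counted every 10 min for 30 min after PCP, n=6 per group. Percent inhibition versus vehicle total (100%); ED50 derived; ANOVA with Dunnett's test.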

[20] = tested on: Rattus norvegicus; assay: Tested for % inhibition of PCP induced hyperactivity in rats at 3 mg/kg; type: functional
Method in brief: (§8)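 Rats housed singly and acclimatized 60 min in activity-monitoring apparatus inside a sound-proof box. Oral dosing 180 min before PCP 5 mg/kg i.p.; locomotor counts recorded every 10 min for 120 min, n=6 per group. Total counts expressed as percent inhibition relative to vehicle (100%); ED50 derived; ANOVA plus Dunnett's test.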

[21] = tested on: Rattus norvegicus; assay: Tested for mGluR agonist activity by measuring the PCP induced hyperactivity in rats at 0.3 mg/kg; type: functional; method in brief: as §8
[22] = tested on: Rattus norvegicus; assay: Tested for % inhibition of PCP induced head-weavings in rats at 0.1 ug/kg; type: functional; method in brief: as §7
[23] = tested on: Rattus norvegicus; assay: as §3; type: functional; method in brief: as §8; remark: listed apart in the source
[24] = tested on: Rattus norvegicus; assay: Tested for % inhibition of PCP induced hyperactivity in rats at 0.3 mg/kg; type: functional; method in brief: as §8
[25] = tested on: Rattus norvegicus; assay: Tested for mGluR agonist activity by measuring the PCP induced head weaving behavior in rats at 0.03 ug/kg; type: functional; method in brief: as §7
[26] = tested on: Rattus norvegicus; assay: Tested for % inhibition of PCP induced hyperactivity in rats at 0.1 mg/kg; type: functional; method in brief: as §8
[27] = tested on: Rattus norvegicus; assay: Tested for mGluR agonist activity by measuring the PCP induced head weaving behavior in rats at 0.3 ug/kg; type: functional; method in brief: as §7
[28] = tested on: Rattus norvegicus; assay: Tested for mGluR agonist activity by measuring the PCP induced hyperactivity in rats at 3 mg/kg; type: functional; method in brief: as §8
[29] = tested on: Rattus norvegicus; assay: Tested for mGluR agonist activity by measuring the PCP induced hyperactivity in rats at 1 mg/kg; type: functional; method in brief: as §8
[30] = tested on: Rattus norvegicus; assay: Tested for mGluR agonist activity by measuring the PCP induced hyperactivity in rats at 0.1 mg/kg; type: functional; method in brief: as §8
[31] = tested on: Rattus norvegicus; assay: Tested for % inhibition of PCP induced head-weavings in rats at 0.3 ug/kg; type: functional; method in brief: as §7
[32] = tested on: Rattus norvegicus; assay: Tested for % inhibition of PCP induced head-weavings in rats at 0.03 ug/kg; type: functional; method in brief: as §7
[33] = tested on: Rattus norvegicus; assay: Tested for % inhibition of PCP induced hyperactivity in rats at 1 mg/kg; type: functional; method in brief: as §8
[34] = tested on: Rattus norvegicus; assay: as §2; type: functional; method in brief: as §8; remark: listed apart in the source
[35] = tested on: Rattus norvegicus; assay: Tested for % inhibition of PCP induced head-weavings in rats at 300 ug/kg; type: functional; method in brief: as §7
[36] = tested on: Rattus norvegicus; assay: as §5; type: functional; method in brief: as §8; remark: listed apart in the source
[37] = tested on: Rattus norvegicus; assay: Tested for mGluR agonist activity by measuring the PCP induced head-weavings in rats at 300 ug/kg; type: functional; method in brief: as §7
[38] = tested on: Rattus norvegicus; assay: Tested for % inhibition of PCP induced head-weavings in rats at 100 ug/kg; type: functional; method in brief: as §7
[39] = tested on: Rattus norvegicus; assay: Tested for % inhibition of PCP induced head-weavings in rats at 1000 ug/kg; type: functional; method in brief: as §7
[40] = tested on: Rattus norvegicus; assay: Tested for mGluR agonist activity by measuring the PCP induced head-weavings in rats at 1000 ug/kg; type: functional; method in brief: as §7
[41] = tested on: Rattus norvegicus; assay: as §6; type: functional; method in brief: as §8; remark: listed apart in the source
[42] = tested on: Rattus norvegicus; assay: as §4; type: functional; method in brief: as §8; remark: listed apart in the source
[43] = tested on: Rattus norvegicus; assay: Tested for mGluR agonist activity by measuring the PCP induced head-weavings in rats at 100 ug/kg; type: functional; method in brief: as §7

## N[C@@]1(C(=O)O)CC(=O)[C@@H]2[C@H]1[C@@]2(F)C(=O)O (racemic)
[1]
  EC50: 1.26 nM

## C[C@]1(C(=O)O)[C@@H]2CC[C@@](N)(C(=O)O)[C@@H]21 (racemic)
[1]
  EC50: > 100000 nM
[2]
  EC50: > 100000 nM

## N[C@@]1(C(=O)O)CC[C@H]2[C@H](C(=O)O)[C@H]21
[3]
  Total counts: 6.5
[4]
  Total counts: 43800
[5]
  Ki: 53.5 nM
[6]
  inhibition in vivo at 100 mg/kg: 44%
[7]
  EC50: 62.8 nM
[8]
  ED50: > 100 mg/kg
[9]
  Inhibition %: 83%
[10]
  inhibition in vivo at 10 mg/kg: 37%
[11]
  ED50: 3 mg/kg
[12]
  Number of head-weavings: 33
[13]
  Total counts: 36000
[14]
  inhibition in vivo at 30 mg/kg: 32%
[15]
  Total counts: 40600

## N[C@@]1(C(=O)O)CC[C@@H]2[C@H]1[C@@]2(F)C(=O)O (stereo in doubt; (+)11)
[1]
  EC50: 1120 nM

## N[C@]1(C(=O)O)[C@H]2[C@@H](CC1(F)F)[C@@H]2C(=O)O (racemic)
[1]
  EC50: > 100000 nM
[16]
  IC50: 36200 nM

## N[C@@]1(C(=O)O)CC(O)[C@@H]2[C@H]1[C@@]2(F)C(=O)O (mixture of isomers)
[1]
  EC50: 21 nM
[16]
  IC50: > 100000 nM

## N[C@@]1(C(=O)O)CC[C@@H]2[C@H]1[C@@]2(F)C(=O)O (racemic)
[1]
  EC50: 34.2 nM

## N[C@@]1(C(=O)O)CC[C@@H]2[C@H]1[C@@]2(F)C(=O)O (stereo in doubt; (-)-11)
[5]
  Ki: 41.7 nM
[17]
  EC50: > 100000 nM
[7]
  EC50: 80.9 nM
[1]
  EC50: 16.6 nM
[16]
  IC50: > 100000 nM
[18]
  Ki: 22.5 nM

## N[C@@]1(C(=O)O)CC(=O)[C@@H]2[C@H]1[C@@]2(F)C(=O)O (stereo in doubt; (+)-14)
[19]
  Total counts: 16.2
[20]
  inhibition in vivo at 3 mg/kg: 87%
[21]
  Total counts: 27700
[22]
  inhibition in vivo at 0.0001 mg/kg: 52%
[23]
  ED50: 0.3 mg/kg
[24]
  inhibition in vivo at 0.3 mg/kg: 54%
[5]
  Ki: 3.62 nM
[25]
  Total counts: 27.1
[26]
  inhibition in vivo at 0.1 mg/kg: 36%
[17]
  EC50: > 100000 nM
[7]
  EC50: 2.07 nM
[27]
  Total counts: 4.88
[28]
  Total counts: 7760
[29]
  Total counts: 26100
[30]
  Total counts: 38500
[1]
  EC50: 0.57 nM
[16]
  IC50: > 100000 nM
[31]
  inhibition in vivo at 0.0003 mg/kg: 86%
[32]
  inhibition in vivo at 3e-05 mg/kg: 21%
[33]
  inhibition in vivo at 1 mg/kg: 56%
[18]
  Ki: 3.3 nM

## N[C@@]1(C(=O)O)CC(=O)[C@@H]2[C@H]1[C@@]2(F)C(=O)O (stereo in doubt; (-)-14)
[1]
  EC50: 94.7 nM

## N[C@]1(C(=O)O)[C@H]2[C@@H](C[C@@H]1F)[C@@H]2C(=O)O
[20]
  inhibition in vivo at 3 mg/kg: 26%
[34]
  Total counts: 1850
[35]
  inhibition in vivo at 0.3 mg/kg: 47%
[36]
  inhibition in vivo at 30 mg/kg: 97%
[37]
  Total counts: 21
[38]
  inhibition in vivo at 0.1 mg/kg: 35%
[23]
  ED50: 5.1 mg/kg
[5]
  Ki: 65.9 nM
[39]
  inhibition in vivo at 1 mg/kg: 81%
[17]
  EC50: > 100000 nM
[7]
  EC50: 45.4 nM
[28]
  Total counts: 40600
[40]
  Total counts: 7.5
[41]
  Total counts: 11300
[42]
  inhibition in vivo at 10 mg/kg: 79%
[43]
  Total counts: 25.5
